Measurements: ChEMBL document CHEMBL5344428, “Discovery, Crystallographic Studies, and Mechanistic Investigations of Novel Phenylalanine Derivatives Bearing a Quinazolin-4-one Scaffold as Potent HIV Capsid Modulators” (J Med Chem, 2023)

How the values were obtained:
[1] = Selectivity ratio of EC50 for antiviral activity against HIV1 IIIB infected in human MT4 cells to EC50 for antiviral activity against HIV2 ROD infected in human MT4 cells; type: toxicity, cell-based
In short: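 Ratio is EC50 against HIV-1 IIIB divided by EC50 against HIV-2 ROD. Both EC50 values come from MTT-read protection of infected MT-4 cells.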

[2] = Selectivity index, ratio of CC50 for cytotoxicity against human MT4 cells to EC50 for antiviral activity against HIV2 ROD infected in human MT4 cells; type: toxicity, cell-based; settings: read-out: Ratio CC50/EC50
In short: (§1)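 SI is CC50 divided by EC50. CC50 comes from MTT viability of uninfected MT-4 cells. EC50 comes from MTT-read protection of MT-4 cells infected with HIV-1 IIIB or HIV-2 ROD. Each value was run in at least triplicate.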

[3] = Selectivity index, ratio of CC50 for cytotoxicity against human MT4 cells to EC50 for antiviral activity against HIV1 IIIB infected in human MT4 cells; type: toxicity, cell-based; settings: read-out: Ratio CC50/EC50; in short: as §1
[4] = Cytotoxicity against human MT4 cells assessed as reduction in cell viability incubated for 5 days by MTT assay; type: toxicity, cell-based; settings: MT4 cells, time 5 day
In short: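 Uninfected MT-4 cells were exposed to compound, and viability was read by the MTT method. […] Each value was run in at least triplicate and averaged from at least three independent experiments.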

[5] = test system: Human immunodeficiency virus 1; test: Antiviral activity against HIV1 IIIB infected in human MT4 cells assessed as reduction in virus induced cytopathic effect measured after 5 days by MTT assay; type: functional, organism-based; settings: Human immunodeficiency virus 1, IIIB, MT4, 120 h
In short: (§2)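 MT-4 cells were infected with HIV-1 IIIB or HIV-2 ROD, and cell viability was read by MTT. […] Each value was run in at least triplicate and averaged from at least three independent experiments.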

[6] = test system: Human immunodeficiency virus 2; test: Antiviral activity against HIV2 ROD infected in human MT4 cells assessed as reduction in virus induced cytopathic effect measured after 5 days by MTT assay; type: functional, organism-based; settings: Human immunodeficiency virus 2, ROD, MT4, 120 h; in short: as §2

Structure (SMILES) | Ratio EC50 [1] | selectivity ratio [2] | selectivity ratio [3] | CC50 at 120 h [4] [µM] | EC50 [5] [µM] | EC50 [6] [µM]
COc1ccc(-n2c([C@H](Cc3cc(F)cc(F)c3)NC(=O)CN3CCN(S(=O)(=O)c4ccc(N)cc4)CC3)nc3cc(S(C)(=O)=O)ccc3c2=O)cc1 | 4.53 | > 1040 | > 236 | > 160 | 0.68 | 0.15
COc1ccc(-n2c(SCc3cncs3)nnc2[C@H](Cc2ccccc2)NC(=O)Cc2c(C)[nH]c3ccccc23)cc1 | 0.23 | 9 | 38 | 33.9 | 0.9 | 3.98
COc1ccc(N(C)C(=O)[C@H](Cc2cc(F)cc(F)c2)NC(=O)CN(Cc2ccc(C#N)cc2)C(=O)Cc2c[nH]c3ccc(Br)cc23)cc1 | 0.36 | 6 | 16 | 87.6 | 5.61 | 15.7
Nc1ccc(S(=O)(=O)N2CCN(CC(=O)N[C@@H](Cc3ccccc3)c3nc4ccccc4c(=O)n3-c3ccc(S(=O)(=O)N4CCOCC4)cc3)CC2)cc1 | 1.5 | > 1560 | > 1040 | > 159 | 0.15 | 0.1
COc1ccc(C(=O)Nc2ccn(CC(=O)N[C@@H](Cc3ccccc3)C(=O)N(C)c3ccc(OC)cc3)c(=O)c2)cc1 | 2.78 | 4.98 | 1.79 | 53.1 | 29.6 | 10.7
COc1ccc(N(C)C(=O)[C@H](Cc2ccccc2)NC(=O)CN2CCN(C(=O)Cc3c[nH]c4ccc(F)cc34)CC2=O)cc1 | 4.83 | 19.9 | 4.13 | 90.1 | 21.8 | 4.52
COc1ccc(N(C)C(=O)[C@H](Cc2ccccc2)NC(=O)Cn2ccc(N)cc2=O)cc1 | 1.47 | 13.2 | 8.98 | 261 | 29.1 | 19.7
COc1ccc(-n2c(SCCS(C)(=O)=O)nnc2[C@H](Cc2ccccc2)NC(=O)Cc2c(C)[nH]c3ccccc23)cc1 | 0.24 | 10 | 42 | 162 | 3.87 | 16
C#CCSc1nnc([C@H](Cc2ccccc2)NC(=O)Cc2c(C)[nH]c3ccccc23)n1-c1ccc(OC)cc1 | 0.52 | 6 | 12 | 24.7 | 2.05 | 3.94
COc1ccc(N(C)C(=O)[C@H](Cc2cc(F)cc(F)c2)NC(=O)CN(Cc2ccc(C#N)cc2)C(=O)Cc2c[nH]c3ccc(F)cc23)cc1 | 2.97 | 26 | 9 | 148 | 17.2 | 5.81
COc1ccc(-n2c(SCc3ccc(S(N)(=O)=O)cc3)nnc2[C@H](Cc2ccccc2)NC(=O)Cc2c(C)[nH]c3ccccc23)cc1 | 0.72 | > 55 | > 76 | > 187 | 2.47 | 3.42
COc1ccc(N(C)C(=O)[C@H](Cc2cc(F)cc(F)c2)NC(=O)CN(C(=O)Cc2ccc(B3OC(C)(C)C(C)(C)O3)cc2)C2CC2)cc1 | 0.53 | 9 | 17 | 89 | 5.18 | 9.71
COc1ccc(N(C)C(=O)[C@H](Cc2cc(F)cc(F)c2)NC(=O)CN2CCN(C(=O)Cc3c[nH]c4ccc(F)cc34)CC2=O)cc1 | 1.16 | 3.23 | 2.78 | 16.4 | 5.89 | 5.07
COc1ccc(N(C)C(=O)[C@H](Cc2cc(F)cc(F)c2)NC(=O)CN2CCN(C(=O)Cc3c(C)[nH]c4ccccc34)CC2=O)cc1 | 1.06 | 3.91 | 3.69 | 76.9 | 20.8 | 19.7
